Compound activity: PubChem BioAssay, several laboratories
Rows were chosen to be rich in hits. Some 1.5% of all compounds tested hit in one or more screens of this group.
HDAC3 inh: HDAC3 deacetylase inhibitors, primary screen, biochemical, fluorescence, cell-free homogeneous; Histone deacetylase 3 (Homo sapiens), O15379; recombinant HDAC3, fluorogenic peptide/trypsin coupled; inhibition, % at 8.3 µM; actives 0.15% (n = 320,000); in the data active = inhibition above about 26%, passing the limit was not always enough
Target sequence (O15379 whole entry, looked up): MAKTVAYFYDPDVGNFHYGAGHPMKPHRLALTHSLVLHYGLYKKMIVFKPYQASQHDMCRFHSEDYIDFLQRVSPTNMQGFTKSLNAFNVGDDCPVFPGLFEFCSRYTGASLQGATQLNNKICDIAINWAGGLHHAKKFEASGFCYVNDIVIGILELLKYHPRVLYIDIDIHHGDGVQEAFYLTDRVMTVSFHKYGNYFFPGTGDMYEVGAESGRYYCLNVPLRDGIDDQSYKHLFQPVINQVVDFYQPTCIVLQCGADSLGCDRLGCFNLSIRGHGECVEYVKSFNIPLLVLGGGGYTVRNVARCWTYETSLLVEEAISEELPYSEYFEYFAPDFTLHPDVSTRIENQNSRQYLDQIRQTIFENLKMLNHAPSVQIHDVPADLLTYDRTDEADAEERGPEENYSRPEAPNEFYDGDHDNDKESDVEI
LANA-H2B inh: blockers of LANA interaction with H2A/H2B – biochemical, FP readout, HTS, primary screen; Protein LANA1 (Human herpesvirus 8 type P (isolate GK18)), Q9QR71; inhibition, % (test concentration not listed); actives 0.6% (n = 320,000); AID 2629, 2010; cell-free LANA-H2A/H2B peptide, fluorescence polarization; in the data active = inhibition mostly above about 10%, no sharp cut-off; inactive = mostly below about 6.7%
DSG3 Ab inh: inhibitors of pemphigus antibody binding to DSG3, primary screen, biochemical, bead-based, flow cytometry, scFv-GFP; DSG3-coupled beads, scFv-anti-DSG3-GFP binding; stronger effect = lower value; binding (percent of control), % at 10 µM; AID 588358, 2011; actives 0.48% (n = 310,000); Desmoglein-3 (Homo sapiens), P32926;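 active = binding more than 3 SD below its plate's average and above zero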;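 note: hits lower antibody fragment binding to DSG3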
T cell HTS: modulators of CD8 T cell-vesicle binding, primary screen, mouse 2C CD8+ T cells, flow cytometry. 2C CD8+ T cell-vesicle binding; stronger effect = lower value. response (vesicle binding), % at 7 µM. AID 2052, 2009. actives 0.068% (n = 330,000);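 active = response, share of CD8 T cells binding vesicles, and their 90th percentile fluorescence all below set limits, cut at about 80% in these data, passing the limit was not always enough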;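 note: values below 100% mean blocked vesicle binding to the CD8+ T cells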
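incubation = binding step 1.5 h, 37 °C, antibody labelling 20 min, ice | test system = 2C mouse CD8+ T cells | read-out basis = percent CD8+ FL2 mean versus row control | controls = Peptide-free naked vesicles (low) and QL9 vesicles with 0.7% DMSO vehicle (high) | detection = flow cytometry of vesicle-bound cells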
Arr AP2 block: inhibitors of beta-arrestin/AP2 binding, primary screen, biochemical, GPCR trafficking, flow cytometry. AID 504490, 2011. actives 0.31% (n = 340,000). inhibition, % at 10 µM. beta-arrestin 1 C-terminal peptide binding to AP2 beta2-adaptin appendage (human). FITC-arrestin peptide / GST-AP2 beads; AP2 beta2 appendage carries R879A mutation;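 active = inhibition above a set limit, near 3 SD of compounds lacking own fluorescence, cut at about 54% in these data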
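Material – GST-tagged AP2 beta2-adaptin appendage (R879A) on 4 µm glutathione beads · Probe or stimulus – fluorescein-tagged arrestin peptide at 50 nM final · Timing – 12 min plus 1 h, RT · Detection – bead flow cytometry, FITC channel · Read-out basis – inhibition as reduced fluorescein signal on beads, percent · Medium – PBS plus Tween 20 (0.05%) and BSA (0.1%)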
Arr AP2 CP1: inhibitors of arrestin peptide binding to AP2, confirmation, biochemical, cherry pick 1, flow cytometry beads. actives 2% (n = 1,300). shares compounds with Arr AP2 block. GST-AP2 beads, FITC arrestin peptide binding; GST-fused beta2-adaptin appendage, R879A mutant. inhibition, % at 10 µM;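 active = inhibition above a set limit, roughly 3 SD of non-fluorescent compound noise, cut at about 38% in these data; inactive = inhibition at or below that limit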;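 note: loss of bead fluorescence from 50 nM FITC arrestin peptide bound to appendage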
GST GSH counter: GST-fluorescein capture on glutathione beads, confirmation, artefact control for arrestin-AP2 inhibitor project, biochemical, cherry pick 1, flow cytometry | shares compounds with Arr AP2 block | GST-fluorescein binding to GSH beads, fluorescence, counter-screen | inhibition, % at 10 µM | actives 2% (n = 1,300);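 active = inhibition above 50%, about 3 SD of the inhibition seen with non-fluorescent compounds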;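 note: fluorescein maleimide labelled GST captured on 4 micron glutathione beads; higher means more loss of bead fluorescence from quenching or blocked binding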
Hits are given with their value; n = inactive; u = inconclusive; x = no result shown.

SMILES	HDAC3 inh	LANA-H2B inh	DSG3 Ab inh	T cell HTS	Arr AP2 block	Arr AP2 CP1	GST GSH counter
CCc1ccc(N2CSC3=C(C#N)C(c4cccs4)CC(=O)N3C2)cc1 (stereo not drawn)	n	n	n	n	n	x	x
Cc1noc(C)c1C(=O)OCC(=O)c1c(N)n(CC(C)C)c(=O)n(C)c1=O	n	n	n	n	n	n	n
NC(=O)NC(=O)CC1S/C(=N/N=C/c2ccccc2)NC1=O (stereo not drawn)	n	n	n	n	n	x	x
CCOC(=O)C1CCN(c2cc3c(cc2NC(=O)c2ccc(OC)c(OC)c2)n(C)c(=O)n3C)CC1	n	n	n	n	n	n	n
COc1ccc(C(=O)OCC(=O)c2c(N)n(C)c(=O)n(C)c2=O)c(OC)c1OC	n	n	x	n	n	n	n
O=C(CCC1CCCN(C(=O)c2ccc3cc[nH]c3c2)C1)NCc1ccc(F)c(F)c1 (stereo not drawn)	n	n	n	n	58	n	n
COc1ccc(NC(=O)C2CCN(S(=O)(=O)c3ccc4c(c3)CC(C)N4C(C)=O)CC2)c(OC)c1 (stereo not drawn)	n	n	n	n	n	x	x
O=C1CNC(=O)c2cc(Cl)ccc2N1	x	x	n	x	x	x	x
CCOC(=O)C1=CCC2c3c(c4ccccc4n3C)C(=O)C1N2C(=O)OC(C)(C)C (stereo not drawn)	n	n	n	n	n	x	x
CC1=C(C#N)C(=O)NC1(C)O (stereo not drawn)	x	x	n	x	x	x	x
COc1ccc(-c2cc(C(=O)OCC(=O)NC3CC3)c3ccccc3n2)cc1	n	n	n	n	n	x	x
CCn1nc(NS(=O)(=O)c2ccccc2)c2cc3cc(C)ccc3nc21	n	n	x	n	62	n	n
O=C(CCc1ccccc1)N1CCN(c2ccccn2)CC1	n	n	n	n	n	x	x
COc1ccc(N2C(=NC(=O)C3CCCCC3)SC3CS(=O)(=O)CC32)c(OC)c1 (stereo not drawn)	n	n	n	n	n	x	x
CCN(CC)S(=O)(=O)c1ccc(NC(=O)c2ccc(N(C)S(C)(=O)=O)cc2)cc1	n	n	x	n	n	x	x
O=C(Nc1cc(Cl)ccc1-n1cncn1)c1ccccc1OC(F)F	x	x	n	x	68	n	n
CCOC(=O)C1=CC[C@H]2c3c(c4ccc(OC)cc4n3C)C(=O)C1N2S(=O)(=O)c1ccc(C)cc1	n	n	n	n	58.3	n	n
O=C(O)[C@@H]1CCCN1C(=O)COc1ccc2c3c(c(=O)oc2c1)CCC3	n	n	x	n	n	x	x
O=S(=O)(Nc1ccc2c(c1)OCCO2)c1c(F)cccc1F	n	n	n	n	59	n	n
COc1ccc(CCNC(=O)CNC(=O)c2ccccc2Br)cc1OC	n	n	n	n	n	x	x
COc1cc(OC)cc(C(=O)Nc2nc3ccc(S(C)(=O)=O)cc3s2)c1	n	n	n	n	104	n	n
CC(Oc1ccc(Br)cc1)C(=O)N1CCC(C(N)=O)CC1 (stereo not drawn)	n	n	n	n	59	n	n
O=C(Cn1cc(C(F)(F)F)ccc1=O)N1CCc2ccccc21	n	n	u	n	65.3	n	n
OC[C@H]1O[C@@](CO)(O[C@H]2O[C@H](CO)[C@@H](O)[C@H](O)[C@H]2O)[C@@H](O[C@H]2O[C@H](CO)[C@@H](O)[C@H](O)[C@H]2O)[C@@H]1O	x	x	x	x	n	x	x
CN(NC(=O)c1ccccc1)C1=NS(=O)(=O)c2ccccc21	n	n	n	n	n	x	x
COc1ccc(N2C(=O)CSC2c2ccc3c(c2)OCO3)cc1 (stereo not drawn)	n	n	n	n	61	n	n
O=C(c1ccccc1CCc1ccccc1)N1CCN(c2ccccn2)CC1	n	n	n	n	84	n	n
CCC(=O)Nc1c(C#N)c2nc3ccccc3nc2n1C1CCCCC1	n	n	n	n	75	n	n
COc1cccc(CN(C)C(=O)c2[nH]c(C)c(C(C)=O)c2C)c1OC	n	n	x	n	n	x	x
